# Measured values published in PubChem BioAssay AID1885 (Broad Institute, 2009).
# In all, about 300,000 compounds went through this assay and about 4,400 (1.5%) were called active. The list comes from a sample in which actives are over-represented; it also holds similar structures and randomly drawn compounds. Values without a mark were called inactive.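 Rule for the calls: active = mean inhibition across valid replicates above about 55% (limit read from the data); inconclusive = mean below that limit but half or more replicates reach it; inactive = mean below it, under half of replicates reach it.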
# Assay: Trypanosoma cruzi replication blockers in host cells – luminescence, NIH3T3 host cells, primary screen (AID 1885);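 note: signal also drops with host cell toxicity which is not excluded here; 0% = plate median of DMSO wells and 100% = zero luminescence signal; higher percent means less beta-gal luminescence so fewer parasites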
# Conditions: T. cruzi beta-gal in NIH3T3, luminescence, 90 h; active compounds read high; concentration not given here
# How it was run: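 System: Mouse NIH/3T3 fibroblasts infected with β-gal-expressing T. cruzi Tulahuen C4 | Quantity: NIH/3T3 cells, 5,000 per well | Reagent: 5000 reporter trypomastigotes per well | Dosing: Compound pinned at 50 nL/well, DMSO | Schedule: 3 h host attachment, then at least 90 h co-culture | Detection: GalScreen luminescence, 60 min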
row,Compound,inhibition
1,COC(=O)C(C)Sc1ccc2nnc(-c3cccc(F)c3)n2n1 (centres undefined),19%
2,Cc1ccc(C)c(NC(=S)NNC(=S)Nc2ccc(C(C)C)cc2)c1,65.3% (active)
3,COc1cc(/C=C2\CCCc3c2nc2ccccc2c3C(=O)O)cc(Cl)c1O,6.47%
4,COC(C[C@@H]1O[C@@H]1C(=O)[C@@H](C)OCc1ccccc1)OC,3.07%
5,Cc1c(C)n2c(SCC(=O)NC3CCCC3)nnc2[nH]c1=O,-14.6%
6,CC(=O)c1sc(N/N=C/c2ccc(C(C)C)cc2)nc1C,65.4% (active)
7,Cc1nonc1NC(=O)c1oc2ccccc2c1C,-12.6%
8,Cc1ccc(C(=O)NNC(=O)C(C)Oc2ccc3ccccc3c2)o1 (centres undefined),-1.31%
9,C=CCOc1cccc(C2C(C(=O)c3ccc(C)o3)=C(O)C(=O)N2c2nnc(C)s2)c1 (centres undefined),5.31%
10,Cc1ccc(C)c(NC(=S)NNC(=O)c2csc(C)c2)c1,6.88%
11,Cc1occc1C(=O)N/N=C/c1ccc(-c2cccc([N+](=O)[O-])c2)o1,67.8% (active)
12,Cc1cc(C(=O)N/N=C/c2ccccc2[N+](=O)[O-])c(C)o1,-0.35%
13,CCC(=O)Nc1ccc2nn(-c3ccc(F)cc3)nc2c1,55.3% (active)
14,COC(=O)C1[C@H]2SC(C)(C)C(C(=O)OC)N2C(=O)N1Cc1nc2ccccc2s1 (some centres undefined),-4.35%
15,COc1ccccc1CCC(=O)NNC(=O)c1ccncc1,10.4%
16,CC1(C)CC(=O)C=C(N2CCCC2)C1,1.27%
17,N=c1oc2ccccc2cc1C(=O)NCc1ccccc1,-12.9%
18,O=C(O)CN1CCN(C(c2ccccc2)c2ccccc2)CC1,-9.78%
19,CSc1nc2ccccc2cc1/C=C(\C#N)c1ccc(Cl)cc1Cl,4.89%
20,CCc1cccc(C)c1NC(=O)COC(=O)CNC(=O)c1cccs1,-15.5%
21,O=C(Nc1cc2c3c(c1)C1CCCC1CN3CC1CCCC21)c1ccc([N+](=O)[O-])cc1 (centres undefined),82.1% (active)
22,Cc1cccc(NC(=O)c2cc([N+](=O)[O-])ccc2N2CCN(C)CC2)c1,2.53%
23,COc1ccc(NC(=S)NCC2CCN(c3ccc(OC)cc3)C2)cc1 (centres undefined),6.37%
24,CCCn1c(C)cc(-c2csc(NC(=O)CCc3nc4ccccc4c(=O)[nH]3)n2)c1C,5.04%

row,Compound,inhibition
1,COc1ccccc1CCNC(=O)CN1C(=O)NC2(CCCC2)C1=O,-8.97%
2,COc1ccc(CSc2nc(N3CCOCC3)c3c(c2C#N)CC(C)(C)OC3)cc1,60.5% (active)
3,Cc1cccc(N(CC(=O)N=Nc2c(O)[nH]c3ccccc23)S(C)(=O)=O)c1C,16.1%
4,CC(C)(C)S(=O)(=O)c1ccccc1-c1noc(-c2ccccc2)c1C(N)=O,-8.06%
5,CCCOc1ccc(Cn2ccnc2)cc1[N+](=O)[O-],30.6%
6,O=C(Cn1cnc([N+](=O)[O-])n1)NCCc1ccccc1,76.4% (active)
7,CSCCC(NC(=O)COc1ccccc1)C(=O)OCCOc1ccc(F)cc1 (centres undefined),-11.5%
8,CCOc1cc(NC(=O)c2ccccc2C(=O)O)c(OCC)cc1NC(=O)c1ccccc1F,60.5% (active)
9,CCC(CC)c1nnc(NC(=O)C2=COCCO2)s1,-5.48%
10,COc1ccccc1OCCNC(=O)c1cc([N+](=O)[O-])cc([N+](=O)[O-])c1,72.3% (active)
11,COc1ccccc1N(CC(=O)Nc1ccccc1C(=O)N1CCCC1)S(C)(=O)=O,-3.65%
12,Cc1ccccc1Nc1nc(N)nc(CSc2ccccc2)n1,4.95%
13,COc1cc(-c2cc(C(=O)OCC(=O)Nc3ccc4c(c3)OCO4)c3ccccc3n2)cc(OC)c1OC,5.72%
14,COc1ccc(C2CC(=O)Oc3ccc(C(C)(C)C)cc32)cc1 (centres undefined),-9.82%
15,O=C(Nc1ccccc1N1CCCC1)c1ccc(F)c(S(=O)(=O)N2CCOCC2)c1,-5.53%
16,N#CCc1c(C#N)c(N)nc(N2CCCC2)c1C#N,8.26%
17,COc1ccc(/C=C/C(=O)NC(=S)NN2CCCCC2c2cccnc2)cc1 (centres undefined),42.1%
18,CC(C)CN(C(=O)COC(=O)c1ccc2ccccc2c1)c1c(N)n(Cc2ccccc2)c(=O)[nH]c1=O,2.62%
19,CC(Nc1nc(N2CCOCC2)nc2ccccc12)c1ccccc1 (centres undefined),31.7%
20,O=C(Nc1cccc2cccnc12)c1cccc(Cl)c1,-33.4%
21,CCc1noc(C)c1C(=O)Nc1nc(-c2ccccc2)cs1,6.55%
22,Cc1cc(S(=O)(=O)Nc2ccc(C(=O)NCC(c3ccco3)N3CCCC3)cc2)ccc1F (centres undefined),63.7% (active)
23,O=C(CCC1CCCN(Cc2ccc(O)c(Cl)c2)C1)NCc1ccccc1F (centres undefined),65.4% (active)
24,CC(C)C(c1nnnn1C1CCCCC1)N1CCN(C(=O)c2ccco2)CC1 (centres undefined),-11.6%

row,Compound,inhibition
1,O=C(C1=C[C@H](c2ccc(C(F)(F)F)cc2)C[C@H](OCc2ccc(CO)cc2)O1)N1CCN(Cc2ccccc2)CC1,40.5%
2,COc1ccccc1CCNC(=O)C1CCN(C(=O)/C=C/c2ccccc2)CC1,-2.7%
3,CN(C)C(CNC(=O)c1cccc(S(=O)(=O)Nc2ccc(Br)cc2)c1)c1ccco1 (centres undefined),20.3%
4,CCn1cc(/C=C(\NC(=O)c2ccc(C)cc2)C(=O)NCCN2CCOCC2)c2ccccc21,-0.43%
5,Cc1ccc(-c2nnc(SCC(=O)N/N=C/c3cccs3)n2-c2ccc(C)cc2)cc1,12.8%
6,CN(C(=O)CN1C(=O)NC(C)(CCc2ccccc2)C1=O)c1ccccc1 (centres undefined),-3.39%
7,NS(=O)(=O)c1cccc(NC(=O)CN2CCCc3ccccc32)c1,-16.2%
8,NC(=O)C1(N2CCCCC2)CCN(C2CC(=O)N(Cc3ccc(N4CCCC4=O)cc3)C2=O)CC1 (centres undefined),7.91%
9,Oc1ccc(/C=N/Nc2nc(-c3ccccc3F)nc3ccccc23)c(O)c1,-4.73%
10,CCOC(=O)N1CCN(S(=O)(=O)c2ccc(-n3cnnn3)cc2)CC1,0.644%
11,O=C(CCc1ccccc1)Nc1ncc([N+](=O)[O-])s1,86.1% (active)
12,Fc1ccccc1N=C1Nc2cccc3cccc1c23,-4.12%
13,Cc1ccc(C(=O)NC2CCCC(C)C2C)cc1S(=O)(=O)N1CCCCC1 (centres undefined),19.9%
14,Cc1ccc(-c2csc(NC(=O)C3=COCCO3)n2)cc1C,71.6% (active)
15,CCc1ccc2c(c1)C1(NN=C(c3ccccc3)S1)C(=O)N2 (centres undefined),73% (active)
16,Cc1ccc(-c2cn(S(=O)(=O)c3cccc([N+](=O)[O-])c3)nc2N)cc1,63.5% (active)
17,O=C(NCCS(=O)(=O)N1CCN(c2ccc(F)cc2)CC1)c1ccc2c(c1)OCO2,-12.2%
18,CCCCn1c(N)c(N2CCOCC2)c(=O)n(CC(=O)NCCc2ccccc2)c1=O,-20%
19,COc1ccccc1/C=N/Nc1nc(C)c(C(C)=O)s1,6.16%
20,CC(C)Cc1nc(N2CCOCC2)c(C#N)c2c1CCC2,9.81%
21,CCn1c(=N)n(CC(=O)c2cccc(OC)c2)c2ccccc21,7.38%
22,O=C(CCN1CCN(C/C=C/c2ccccc2)CC1)Nc1ccccc1Cl,33.5%
23,CCCNC(=O)CCc1c(C)nc2c(c(C)nn2-c2ccccc2)c1C,28%
24,CCOc1cc(NC(=O)Nc2ccccc2)c(OCC)cc1NC(=O)CC,-28.4%

row,Compound,inhibition
1,COc1ccc(CNc2cc(C)cc(C)c2)cc1OC,-0.404%
2,O=C1CC(Sc2ncn[nH]2)C(=O)N1c1ccccc1 (centres undefined),23.3%
3,CCCCCN(C(=O)CCC(=O)OCCOc1ccc(OC)cc1)c1c(N)n(CCCC)c(=O)[nH]c1=O,8.8%
4,COc1ccc2[nH]c(C)c(CCN(Cc3cccs3)C(=S)Nc3ccccc3OC)c2c1,60% (active)
5,COc1cccc(N=c2oc3c(C)ncc(CO)c3cc2C(N)=O)c1,13.3%
6,C/[N+]([O-])=C\c1ccc([N+](=O)[O-])o1,67% (active)
7,N#C/C(=C\c1ccccc1C(F)(F)F)C(=O)Nc1ccccc1F,-1.24%
8,CCCCCCc1ccc(O)cc1O,63.7% (active)
9,COc1ccc(C2c3[nH]c4ccccc4c3C[C@H]3C(=O)N(CC(C)C)CC(=O)N23)c(OC)c1 (some centres undefined),9.19%
10,COc1cccc2sc(N(CCCN(C)C)C(=O)C(c3ccccc3)c3ccccc3)nc12,31.5%
11,CCN(CC)CCN(C(=O)c1cccc([N+](=O)[O-])c1)c1nc2ccc(OC)cc2s1,55.5% (active)
12,COc1ccc2oc(=O)cc(CN3CCOCC3)c2c1,-6.42%
13,CCN(CC)S(=O)(=O)c1ccc(C(=O)N2CCN(C3=NS(=O)(=O)c4ccccc43)CC2)cc1,0.744%
14,O=c1oc(/C=C/c2ccccc2)nc2ccccc12,-17.7%
15,CC(=O)c1ccc(S(=O)(=O)NCc2nnnn2-c2ccccc2)cc1,-4.22%
16,COc1cccc(NC(=S)NCc2ccccn2)c1,4.96%
17,CCCCN(C(=O)c1ccc(S(=O)(=O)N2CCOCC2)cc1)C1CCS(=O)(=O)C1 (centres undefined),-3.57%
18,CSc1nccc(NC(=O)c2ccc(C(C)(C)C)cc2)n1,-6.33%
19,O=C(COc1ccc(Cl)cc1)NCCS(=O)(=O)N1CCN(c2ccc(F)cc2)CC1,11.2%
20,CCCOc1ccc(C(=O)CCC(=O)OC(C)C(=O)Nc2ccc(NC(C)=O)cc2)cc1 (centres undefined),-13.4%
21,CC(C)=NN1C(=O)c2ccccc2NC1(C)C,-9.69%
22,COc1ccc(-c2noc(COc3ccc(Cl)c(C)c3)n2)cc1,-9.09%
